# High-throughput results: PubChem BioAssay, several laboratories
# A selection: hits, their analogues and other compounds. The true share with any hit is near 4.2%.
# TMEM16A act = TMEM16A chloride channel activators or potentiators, primary screen, cell-based, HTS; HEK293 TMEM16A/YFP-H148Q/I152L, iodide quench fluorescence; hits give low values; B-score at 10 µM; actives 0.3% (n = 340,000); AID 623877, 2012;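 active means fluorescence-ratio B-score plate-corrected deviation score at least 3 library SD below zero, with starting fluorescence score within 5 deviations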;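 further: channel opened by trigger with iodide after compound preincubation; score built on the fluorescence ratio of max minus min over baseline; more negative score means more quench and so TMEM16A activation or potentiation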
# TMEM16A inh = TMEM16A chloride channel inhibitors, primary screen, cell-based, HTS; Anoctamin-1 (Mus musculus), Q8BHY3; HEK293 TMEM16A/YFP iodide influx fluorescence, ionomycin; normalized B-score (activity score, 25-100; higher = stronger inhibition) at 10 µM; actives 1.2% (n = 310,000); AID 588511, 2011;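 active means ratio plate-corrected score three or more library SD toward inhibition, starting fluorescence score within five deviations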;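 further: score derived from kinetic fluorescence span divided by baseline fluorescence per well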
# UPR XBP1 act = activators of adaptive XBP1 UPR arm, primary screen, cell-based, CHO-XBP1 luciferase reporter, luminescence, uHTS; actives 0.33% (n = 330,000); activation, % at 20 µM; IRE1-XBP1 UPR activation; percent of tunicamycin response, DMSO as zero; AID 463104, 2010;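 active means versus positive control, 20 µM dose yields 30% or more activation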;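 further: 100% = tunicamycin at 10 µg/mL and 0% = DMSO only wells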
#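 Assay system: CHO-XBP1 luciferase reporter cells; Schedule: 6 h treatment, 37 °C; Detection: glow luminescence from Steady-Glo reagent; Benchmarks: high control tunicamycin 10 µg/mL final, low control DMSO vehicle only.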
# CHOP inh = inhibitors of CHOP promoter induction, primary screen, cell-based, unfolded protein response, luciferase reporter; actives 3.8% (n = 220,000); inhibition, % at 10 µM; CHO-K1 CHOP-promoter luciferase, tunicamycin-induced, 15-18 h; AID 2732, 2010;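 active means compounds that reduced the stress-induced luciferase reporter signal by more than about 70% of percent inhibition, limit read from the data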;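 further: 0% = tunicamycin plus vehicle and 100% = wells without tunicamycin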
# UPR CHOP act = activators of apoptotic CHOP UPR arm, primary screen, cell-based, CHO-CHOP luciferase reporter, luminescence, uHTS | UPR activation; percent of tunicamycin response over DMSO baseline | activation, % at 10 µM | actives 0.34% (n = 330,000);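 active means at 10 µM dose, activation of 40% or more, normalized to positive control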;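 further: 100% = tunicamycin at 10 µg/mL and 0% = DMSO alone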
#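 measured by = luciferase luminescence | assay system = CHO-CHOP cells, stable luciferase reporter of PERK-eIF2a-CHOP signalling | amount = 500 reporter cells seeded per well | timing = 6 h compound exposure at 37 °C after overnight seeding | controls = positive tunicamycin 10 µg/mL, negative DMSO alone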
# Lipid droplet = inhibitors of hepatocyte lipid droplet formation, primary screen, imaging, high-throughput imaging, BODIPY stain; AML12 mouse hepatocytes, oleate lipid droplets; inhibition, % at 6.5 µM; actives 0.4% (n = 240,000); AID 1656, 2009;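 active means lipid droplet intensity inhibited by at least 50%, with more than 500 cells counted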
#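 material = mouse AML12 hepatocyte cell line, fixed after treatment | also added = 100 µM oleic acid challenge | doses = compound at 6.5 µM only | schedule = overnight exposure | technique = Image-based BODIPY and DAPI two-channel analysis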
# Active calls of the source: *; i = inactive; . = no result shown.
SMILES,TMEM16A act,TMEM16A inh,UPR XBP1 act,CHOP inh,UPR CHOP act,Lipid droplet
O=C(COc1ccccc1)NNc1nc2c(F)cc(F)cc2s1,i,i,-3,7,2,32
CCc1nnc(NC(=O)c2cc(S(=O)(=O)N(C)c3ccc(OC)cc3)ccc2Cl)s1,i,i,-3,.,1,0
CCOC(=O)c1ccc(NC(=O)CSc2nc3c(c(=O)n2C)SC(C)C3)cc1 (stereo not given),i,i,-3,16,3,.
Oc1ccc(CN2CCCCC2)c2cccnc12,i,i,17,9,7,-38
COc1ccc(-c2noc(CN(C(=O)c3ccc4c(c3)OCO4)C(C)C)n2)cc1,i,i,-5,.,0,-8
Cc1cc(N2CCN(S(=O)(=O)c3ccc(Cl)cc3)CC2)c2ccccc2n1,i,100*,-4,68,7,-2
COc1ccccc1CC(=O)N1CCN(c2ccccc2F)CC1,i,i,-4,.,-1,0
COc1ccc(C(=O)/C(=C\c2ccco2)N2C=CC=CC2=C(C#N)C#N)cc1,i,i,-5,107*,-10,.
COc1ccc2cc(C(N)=O)c(=Nc3ccc(C)cc3)oc2c1,-7.7*,i,1,31,3,6
Cc1ccc(C2=NN(Cc3nnc(-c4ccccc4)o3)C(=O)SC2)cc1,i,25*,3,39,1,9
COc1ccc(-c2nc(NC(=O)c3ccc(OCC(=O)N4CCOCC4)c(OC)c3)sc2C)cc1,i,i,-2,-7,2,96*
O=C(Nc1ccc(NC(=O)c2cc3ccccc3o2)cc1)c1ccc2c(c1)OCCO2,i,i,1,72*,-2,17
Fc1ccc(-c2nc(-c3cccs3)[nH]c2-c2ccc(F)cc2)cc1,i,i,-1,74*,1,-7
Cc1cc(S(=O)(=O)NCc2cccnc2)ccc1F,i,i,-5,.,1,.
COc1ccc(Cl)cc1NC(=O)c1nc2nc(C)cc(C(F)F)n2n1,i,i,1,74*,1,.
COc1ccc(/C=C/C(=O)N(CC(C)C)CC(C)C)cc1Br,i,i,-1,84*,-3,0
Cc1c(CC(=O)N[C@H](C(=O)O)C(C)C)c(=O)oc2cc3c(cc12)CCC(C)(C)O3,i,i,-9,.,0,-2
C=CCc1cccc2cc(C(=O)Nc3ccc(S(=O)(=O)Nc4nnc(CC)s4)cc3)c(=O)oc12,i,i,.,72*,.,0
O=C(O)c1cc(-c2ccc(-c3c(-c4ccc5c(c4)OCO5)noc3-c3ccsc3)cc2)nc2ccccc12,i,100*,.,.,.,0
O=C(O)c1cnc(-c2ccccc2)nc1Sc1ccc(Cl)cc1Cl,i,100*,0,15,1,.
O=c1ccc(-c2ccc([N+](=O)[O-])cc2)nn1-c1ccccc1,i,i,4,5,-2,0
CCCCC1=CC2=C(c3ccco3)C(=O)C(C)(OC(=O)c3ccc(OC)cc3)C(=O)C2=CN1CCCCO (stereo not given),i,i,1,12,-2,.
COc1ccc(C(=O)N2CCN(CCc3ccccc3)CC2)cc1[N+](=O)[O-],i,i,-3,.,1,-2
O=C(NC(NC(=S)Nc1ccccc1)C(Cl)(Cl)Cl)c1cccc(Cl)c1 (stereo not given),i,i,0,86*,14,.
CCCCCCN1CC(O)=C(c2nc3ccccc3[nH]2)C1=N,i,i,0,84*,-1,.
SMILES,TMEM16A act,TMEM16A inh,UPR XBP1 act,CHOP inh,UPR CHOP act,Lipid droplet
Cc1nc(N2CCCC2)c2nnn(Cc3ccccc3Cl)c2n1,.,i,-2,73*,-1,.
CS(=O)(=O)Nc1ccccc1C(=O)Nc1cccc(Cl)c1,i,25*,-4,-14,-3,6
Cc1ccc(-c2nc3ccccc3o2)cc1NC(=O)Cc1cccs1,i,i,0,80*,0,.
CCCn1c(=O)c(C(=O)Nc2ncccc2O)c(O)c2ccccc21,i,i,-6,.,1,.
CCCOc1ccc(/C=C/C(=O)OCC(=O)N(C)c2c(N)n(Cc3ccccc3)c(=O)[nH]c2=O)cc1OCC,i,i,-1,.,0,.
COc1ccccc1/C=C\C=N\n1c(-c2ccc(Cl)cc2)n[nH]c1=S,i,i,4,89*,1,1
COc1ccc(Br)cc1CNC(=O)CCc1nc(-c2ccc(C)cc2)no1,i,i,-2,76*,-1,-3
COc1ccc(/C=C/C(=O)Oc2cccc(/C=N/NC(=O)COc3c(C)cccc3C)c2)cc1,i,i,3,32,13,.
CC1=CSC2=NC(=O)/C(=C\c3cccn3-c3ccc([N+](=O)[O-])cc3)C(=N)N12,i,i,4,87*,-2,-14
COc1ccc(NCc2nnc(SCC(=O)c3ccc(OC)cc3)o2)cc1,i,i,-3,1,-1,1
CN(CC(=O)Nc1ccc(Cl)c(C(F)(F)F)c1)C(=O)C1CC(=O)N(C2CCCC2)C1 (stereo not given),i,.,-3,.,1,.
Cc1cc(C)c2nc(Nc3nc(CSc4nc5ccccc5[nH]4)cc(=O)[nH]3)nc(C)c2c1,-6.4*,.,.,.,.,.
CCCc1c(C(=O)N/N=C/c2ccncc2)nnn1-c1nonc1N,i,.,6,.,-1,0
Cc1ccc(C)c(S(=O)(=O)N2CCN(Cc3ccc(O)c4ncccc34)CC2)c1,i,i,3,76*,-1,-8
Cc1cccc(N2C(=O)/C(=C/c3cccnc3)SC2=S)c1,i,i,-1,33,-1,15
COCCn1c(C)cc(C(=O)COC(=O)/C=C/c2ccc(OC)cc2OC)c1C,i,.,-5,.,-1,.
CC(C)(C)c1ccc(-c2noc(CCC(=O)NCc3ccco3)n2)cc1,i,i,-3,85*,-7,0
CSc1ccccc1NC(=O)CN(C)Cc1cccc(Cl)c1,-39*,i,-1,39,1,-10
